Results: ChEMBL document CHEMBL4627246, “Pyroglutamide-Based P2X7 Receptor Antagonists Targeting Inflammatory Bowel Disease” (J Med Chem, 2020)
The source made the active and inactive calls. Unless noted, the calls are words filed in the database; no cut-off is given here.

Legend:
[1] = target: T1, P2X purinoceptor 7 (Homo sapiens) (UniProt Q99572); assay: Inhibition of human P2X7 expressed in human HEK293 cells assessed as reduction in BzATP-stimulated TO-PRO-3 incorporation at 10 uM preincubated with compound and TO-PRO-3 for 15 mins prior to BzATP addition and measured after 1 hr by Fluo-3AM dye based flow cytometry relative to control; format: cell-based
T1 sequence (whole entry): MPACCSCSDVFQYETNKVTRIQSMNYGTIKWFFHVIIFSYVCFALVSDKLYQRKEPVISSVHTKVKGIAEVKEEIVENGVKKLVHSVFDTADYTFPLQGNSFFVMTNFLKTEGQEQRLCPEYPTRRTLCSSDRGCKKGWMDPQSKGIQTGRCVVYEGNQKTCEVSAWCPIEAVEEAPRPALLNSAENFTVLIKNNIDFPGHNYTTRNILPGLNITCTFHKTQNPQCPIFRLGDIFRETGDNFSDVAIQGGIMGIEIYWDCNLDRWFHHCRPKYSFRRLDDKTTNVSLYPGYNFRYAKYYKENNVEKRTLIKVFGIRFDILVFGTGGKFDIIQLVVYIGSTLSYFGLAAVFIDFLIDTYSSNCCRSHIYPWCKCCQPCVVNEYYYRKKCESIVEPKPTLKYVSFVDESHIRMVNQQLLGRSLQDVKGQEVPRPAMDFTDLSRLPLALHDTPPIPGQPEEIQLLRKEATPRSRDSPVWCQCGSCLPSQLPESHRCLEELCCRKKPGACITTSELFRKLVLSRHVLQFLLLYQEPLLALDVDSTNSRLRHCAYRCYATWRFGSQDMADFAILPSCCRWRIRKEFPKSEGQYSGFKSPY
Method in brief: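 HEK-293 cells overexpressing human P2RX7 loaded with Fluo-3 AM, then incubated with TO-PRO-3 (large pore uptake) and propidium iodide (viability) plus compound (10⁻⁵ M single point) for 15 min before BzATP 100 µM. After 1 h, flow cytometry; percentage of Fluo-3/TO-PRO-3 double-positive cells calculated. Mean of n ≥ 2 with positive control.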

[2] = Drug metabolism in mouse measured after 40 mins; format: ADME; details: read-out: Drug metabolism
[3] = target: T1, P2X purinoceptor 7 (Homo sapiens); assay: Antagonist activity at P2X7 receptor in human THP-1 cells assessed as inhibition of LPS and BzATP-induced IL-1beta production at 10^-5 mol/L pretreated with compound followed by LPS/BzATP addition and measured after 2 to 6 hrs by ELISA; format: cell-based
Method in brief: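 THP-1 monocytes grown in RPMI 1640 + 10% FCS, differentiated to macrophages with PMA (100nM); 10^6 cells pretreated with antagonist at 10^-5 mol/L, then exposed to LPS 10 μmol/L plus BzATP 70 μmol/L at 37 °C, 5% CO2; IL1β quantified by ELISA in samples at 2, 4 and 6 h; mean ± SD, significance P<0.05.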

[4] = Solubility of compound in saline at 1mg/ml; format: physicochemical; details: buffer
[5] = Metabolic stability in human hepatocytes; format: ADME, cell-based, Hepatocyte
P2X purinoceptor 7 = target: T2, P2X purinoceptor 7 (Homo sapiens, UniProt Q99572); assay: Displacement of [3H]-A804598 from human P2X7 expressed in human HEK293 cell membrane incubated for 1 hr by microplate scintillation counting method; format: cell membranes
T2 sequence (Q99572 whole entry): T1 sequence (whole entry)

[6] = target: T1, P2X purinoceptor 7 (Homo sapiens); assay: Antagonist activity at P2X7 receptor in human THP-1 cells assessed as inhibition of LPS and BzATP-induced IL-1beta production at 10^-6 mol/L pretreated with compound followed by LPS/BzATP addition and measured after 2 to 6 hrs by ELISA; format: cell-based; details: TDE = time-dependent effect
Method in brief: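 PMA (100nM)-differentiated THP-1 macrophages (RPMI 1640, 10% FCS), 10^6 cells, pretreated with antagonist at […], then challenged with LPS 10 μmol/L and BzATP 70 μmol/L at 37 °C, 5% CO2; IL1β measured by ELISA, including the 6 h point; mean ± SD, P<0.05 significant.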

[7] = Metabolic stability in human liver microsomes assessed as intrinsic clearance at 0.2 mg/ml incubated for 60 mins by UPLC/MS-MS analysis; format: ADME, Microsome; details: read-out: CLH
[8] = Metabolic stability in human liver microsomes assessed as half life at 0.2 mg/ml incubated for 60 mins by UPLC/MS-MS analysis; format: ADME, Microsome
[9] = target: T1, P2X purinoceptor 7 (Homo sapiens); assay: Antagonist activity at P2X7R in human THP1 cells assessed as inhibition of LPS and BzATP-induced ROS production at 10^-5 mol/L pretreated with compound followed by LPS/BzATP addition and measured up to 5 hrs by kinetic chemiluminescence based fluorometric analysis; format: cell-based; details: THP-1
Method in brief: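 PMA-differentiated THP-1 macrophages (10^5 cells) in RPMI 1640 + 10% FBS pretreated with antagonist at 10^-5 mol/L, then LPS 10 μmol/L plus BzATP 70 μmol/L at 37 °C, 5% CO2; horseradish peroxidase (50 μg/mL) and luminol (50 μM) mixture added, chemiluminescence read on a fluorometer; cell-free H2O2 serves as positive control.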

HEK293 = assay: Cytotoxicity against human HEK293 cells assessed as reduction in cell viability at 10^-5 mol/L incubated for 72 hrs; format: cell-based; details: hek293, 72 h, 10 µM
Method in brief: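 Wild-type and P2RX7-transfected HEK293 cells exposed to compound for 72 hours; viability compared against untreated control.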

[10] = target: T3, P2X purinoceptor 1 (Homo sapiens) (UniProt P51575); assay: Antagonist activity at P2X1 receptor in human platelet assessed as inhibition of thrombin-induced platelet aggregation at 10 '-5 to 10^-6 mol/L pretreated with compound and LPS/BzATP for 10 mins followed by thrombin addition and measured for 8 mins by aggregometry analysis; format: cell-based
T3 sequence (whole entry): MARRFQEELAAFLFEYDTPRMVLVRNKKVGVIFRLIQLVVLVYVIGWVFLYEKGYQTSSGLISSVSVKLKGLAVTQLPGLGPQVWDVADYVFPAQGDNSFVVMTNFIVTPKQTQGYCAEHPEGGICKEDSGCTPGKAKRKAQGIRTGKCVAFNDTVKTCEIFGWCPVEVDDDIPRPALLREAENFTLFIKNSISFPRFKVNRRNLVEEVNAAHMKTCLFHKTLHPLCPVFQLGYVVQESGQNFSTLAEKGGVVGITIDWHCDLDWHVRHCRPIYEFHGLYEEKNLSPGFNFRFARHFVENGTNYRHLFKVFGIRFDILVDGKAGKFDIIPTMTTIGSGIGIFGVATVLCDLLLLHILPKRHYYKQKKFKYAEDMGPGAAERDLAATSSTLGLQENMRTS

[11] = target: T1, P2X purinoceptor 7 (Homo sapiens); assay: Antagonist activity at P2X7R in human THP1 cells assessed as inhibition of LPS and BzATP-induced ROS production at 10^-6mol/L pretreated with compound followed by LPS/BzATP addition and measured after 5 hrs by kinetic chemiluminescence based fluorometric analysis; format: cell-based; details: THP-1
Method in brief: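 Differentiated THP-1 macrophages (10^5 cells, RPMI 1640 + 10% FBS) pretreated with antagonist at 10^-6 mol/L before LPS (10 μmol/L) and BzATP (70 μmol/L), 37 °C, 5% CO2; ROS detected as luminol (50 μM)/horseradish peroxidase (50 μg/mL) chemiluminescence on a fluorometer; H2O2 without cells as positive control.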

SMILES: COc1ccc(CN2C(=O)CC[C@H]2C(=O)NCCc2ccccc2)cc1
- inhibition [1]: 0%

SMILES: CN(Cc1ccccc1)C(=O)[C@@H]1CCC(=O)N1Cc1ccc(Cl)cc1Cl
- inhibition [1]: 0%

SMILES: O=C(NCc1ccccc1Cl)[C@@H]1CCC(=O)N1Cc1ccc(Cl)cc1
- inhibition [1]: 0%

SMILES: O=C(NCCc1ccc(Cl)cc1Cl)[C@@H]1CCC(=O)N1c1ccccc1
- inhibition [1]: 0%

SMILES: CN1CCN(/C=C2\C[C@@H](C(=O)NCc3ccc(Cl)cc3Cl)N(c3cccs3)C2=O)CC1
- inhibition [1]: 49%

SMILES: O=C(NCc1ccc(Cl)cc1Cl)[C@@H]1CCC(=O)N1Cc1ccccc1
- inhibition [1]: 100%

SMILES: CN(C)/C=C1\C[C@H]2C(=O)N(Cc3ccc(Cl)cc3Cl)C(N(C)C)N2C1=O (stereo partly drawn)
- inhibition [1]: 24%

SMILES: O=C(NCc1ccccc1Cl)[C@@H]1CCC(=O)N1Cc1ccccc1
- inhibition [1]: 0%

SMILES: O=C(Nc1ccc(Cl)cc1Cl)[C@@H]1CCC(=O)N1Cc1ccccc1Cl
- inhibition [1]: 0%

SMILES: COc1ccc(N2C(=O)CC[C@H]2C(=O)NCc2ccc(Cl)cc2Cl)cc1
- inhibition [1]: 0%

SMILES: O=C(NCc1ccc(Cl)cc1Cl)[C@@H]1CCC(=O)N1Cc1ccc(Cl)cc1
- inhibition [1]: 0%

SMILES: COc1ccc(CNC(=O)[C@@H]2CCC(=O)N2Cc2ccc(Cl)cc2Cl)c(OC)c1
- inhibition [1]: 0%

SMILES: CCCCCCN1C(=O)[C@@H]2C/C(=C\N(C)C)C(=O)N2C1N(C)C (stereo partly drawn)
- inhibition [1]: 0%

SMILES: CN1C(=O)CC[C@H]1C(=O)NCc1cccc(C(F)(F)F)c1Cl [GSK1482160]
- metabolised at 40 min [2]: 4.4%
- inhibition [3]: Active
- solubility [4]: Insoluble
- Stability [5]: Stable
- IC50 (P2X purinoceptor 7): 0.332 µM
- Ki (P2X purinoceptor 7): 0.068 µM
- inhibition [6]: Tde
- microsomal CLint [7]: 2.8 µL/min/mg
- half-life [8]: 800 min
- inhibition [1]: 98%
- inhibition [9]: Active

SMILES: O=C(NCc1ccc(Cl)cc1Cl)[C@@H]1CCC(=O)N1c1ccccc1
- Stability [5]: Unstable
- inhibition [1]: 50%

SMILES: COc1ccc(NC(=O)[C@@H]2CCC(=O)N2)cc1OC
- inhibition [1]: inactive

SMILES: CN1C(=O)CC[C@H]1C(=O)NCc1cc(C(F)(F)F)ccc1Cl
- inhibition [1]: 0%

SMILES: O=C(NCc1ccc(Cl)cc1Cl)[C@@H]1CCC(=O)N1c1nccs1
- metabolised at 40 min [2]: 93%
- inhibition [3]: Active
- solubility [4]: Insoluble
- Stability [5]: Unstable
- Activity (HEK293): Non-Toxic
- Activity [10]: inactive
- IC50 (P2X purinoceptor 7): 2.38 µM
- Ki (P2X purinoceptor 7): 0.489 µM
- inhibition [6]: Tde
- microsomal CLint [7]: 253 µL/min/mg
- half-life [8]: 7.5 min
- inhibition [1]: 83%
- inhibition [9]: Active

SMILES: CN(C)/C=C1\C[C@H]2C(=O)N(/C(=C/N(C)C)c3ccncc3)C(N(C)C)N2C1=O (stereo partly drawn)
- inhibition [1]: 0%

SMILES: O=C1N[C@H](C(=O)NCc2ccc(Cl)cc2Cl)C/C1=N\O (stereo in doubt)
- inhibition [1]: 52%

SMILES: O=C(NCc1ccc(Cl)cc1Cl)[C@@H]1CCC(=O)N1c1ccsc1
- metabolised at 40 min [2]: 99.9%
- inhibition [3]: Active
- inhibition [11]: Active
- solubility [4]: Insoluble
- Stability [5]: Unstable
- Activity (HEK293): Non-Toxic
- Activity [10]: inactive
- IC50 (P2X purinoceptor 7): 1.25 µM
- Ki (P2X purinoceptor 7): 0.256 µM
- inhibition [6]: Tde
- microsomal CLint [7]: 762 µL/min/mg
- half-life [8]: 2.5 min
- inhibition [1]: 78%
- inhibition [9]: Active

SMILES: O=C(NCc1ccccc1Cl)[C@@H]1CCC(=O)N1c1ccccc1
- inhibition [1]: 0%
